# Activity calls are given as the source filed them. No cut-off for these calls is given here.
# Legend:
# [1] = system: Sarcoma M1; experiment: (§1) Phototoxicity against rat Sarcoma M1 cells implanted in rat assessed as coagulative tumor necrosis at 2.5 mg/kg, ip administered as single dose on day 11 post inoculation followed by 300 J/cm2 irradiation after 2.5 to 3 hrs measured on day 2 post photodynamic therapy by hematoxylin and eosin staining based assay; format: functional, organism-based
# [2] = Drug uptake in kidney tumor of F1 mouse implanted with mouse S37 cells assessed as normalized fluorescence at 2.5 mg/kg, iv measured after 24 hrs post injection in presence of He-Ne laser radiation by local fluorescence spectroscopic analysis; format: ADME, organism-based; conditions: in vivo
# Summary of the method: (§2)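 Single iv dose of 2.5 mg/kg given to F1 mice bearing S37 sarcoma. Skin, muscle, liver, kidney, spleen and tumor taken from three animals each at 0.25, 0.5, 2, 4 and 24 h and read ex vivo by contact local fluorescence spectroscopy. He–Ne 632.8 nm excitation; 640–900 nm integral normalized to backscattered laser signal (FN).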
# [3] = Phototoxicity against mouse S37 cells implanted in F1 mouse assessed as tumor growth inhibition at 5 mg/kg, iv preincubated for 30 mins with subsequent 150 J/cm2 irradiation measured on day 15 post irradiation relative to control; format: functional; conditions: S37, light or radiation study, read-out: TGI
# Summary of the method: (§3)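 S37 sarcoma mice treated on day 7 of tumor growth with compound iv; tumors 140–160 mm3 beforehand, droperidol 0.25 mg ip as anesthetic. LED irradiation at 800 ± 21 nm, 100 mW/cm2, 150 J/cm2, given 15 or 30 min after dosing. Controls got iv 0.9% NaCl. Volume = d1×d2×d3×0.52; TGI = […]×100%.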
# [4] = Phototoxicity against mouse S37 cells implanted in F1 mouse assessed as tumor growth inhibition at 5 mg/kg, iv preincubated for 30 mins with subsequent 150 J/cm2 irradiation measured on day 11 post irradiation relative to control; format: functional; conditions: S37, light or radiation study, read-out: TGI; summary of the method: as §3
# [5] = Drug uptake in tumor of F1 mouse implanted with mouse S37 cells assessed as normalized fluorescence units at 2.5 mg/kg, iv measured after 30 mins in presence of He-Ne laser radiation by local fluorescence spectroscopic analysis; format: ADME, organism-based, Neoplasm; conditions: in vivo, 0.5 h
# Summary of the method: (§4)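 S37 sarcoma-bearing immunocompetent F1 mice (18−22 g) given PS 2.5 mg/kg iv. Animals sacrificed at 0.25, 0.5, 2, 4 and 24 h, with three animals per time point. Skin, tumor and organ samples were read ex vivo by contact local fluorescence spectroscopy under He−Ne 632.8 nm excitation. Integrated 640−900 nm emission was normalized to the backscattered laser signal to give FN.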
# [6] = (§5) Pro-oxidant activity in 1% cremophor EL or rose Bengal assessed as singlet oxygen radical generation by measuring photo-induced fading of 4-nitroso-N,N-dimethylaniline at 3.4 uM in presence of laser radiation and histidine measured every 5 to 10 mins in presence of singlet oxygen quencher NaN3 by absorption spectroscopy; format: functional
# [7] = Phototoxicity against rat Sarcoma M1 cells implanted in rat assessed as tumor volume at 2.5 mg/kg, ip administered as single dose on day 11 after inoculation followed by 300 J/cm2 irradiation after 2.5 to 3 hrs measured on day 3 post photodynamic therapy (reference value: 1.6 +/- 0.3 mm3); format: functional
# Summary of the method: (§6)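 Rats with M1 sarcoma implanted subcutaneously in the left thigh were randomized on day 10, 25 per group. Single ip dose of 2.5 mg/kg on day 11; laser irradiation 2.5–3 h later at 810 nm, 0.51 W/cm2, 300 J/cm2, 10 min over a 1.5 cm field. Five rats sampled per time point for H&E histology, PCNA immunohistochemistry (1:200) and tumor volume. Untreated controls; Student's test, p < 0.05.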
# [8] = as §1, with “as volume of” for “as coagulative”, “tumor parenchyma” for “tumor necrosis”, “11 after” for “11 post”, “day 1” for “day 2”, “assay (reference value: 69 +/- 6%)” for “assay”; format: functional
# Summary of the method: (§7)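 Rat M1 sarcoma was implanted subcutaneously in the left thigh, with randomisation on day 10. A single 2.5 mg/kg ip dose was given on day 11, then 810 nm laser (0.51 W/cm2, 300 J/cm2, 10 min) after 2.5−3 h. Tumours were sectioned on days 1, 3 and 12 after PDT (controls days 12, 14, 23), five animals per point. Parenchyma and necrotic zone volumes were estimated on hematoxylin and eosin staining.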
# [9] = Phototoxicity against rat Sarcoma M1 cells implanted in rat assessed as mitotic index at 2.5 mg/kg, ip administered as single dose on day 11 after inoculation followed by 300 J/cm2 irradiation after 2.5 to 3 hrs measured on day 1 post photodynamic therapy (reference value: 1.9 +/- 0.2 %); format: functional; summary of the method: as §6
# [10] = (§8) Phototoxicity against rat Sarcoma M1 cells implanted in rat assessed as volume of tumor necrotic zones at 2.5 mg/kg, ip administered as single dose on day 11 after inoculation followed by 300 J/cm2 irradiation after 2.5 to 3 hrs measured on day 12 post photodynamic therapy (reference value: 44 +/- 3%); format: functional; summary of the method: as §7
# [11] = as §8, with “of PCNA-positive cells in” for “of”, “parenchyma” for “necrotic zones”, “72” for “44”, “5%)” for “3%)”; format: functional; summary of the method: as §6
# [12] = Phototoxicity against rat Sarcoma M1 cells implanted in rat assessed as mitotic index at 2.5 mg/kg, ip administered as single dose on day 11 after inoculation followed by 300 J/cm2 irradiation after 2.5 to 3 hrs measured on day 3 post photodynamic therapy (reference value: 1.84 +/- 0.04%); format: functional; summary of the method: as §6
# [13] = system: Sarcoma M1; experiment: as §1, with “damage to” for “coagulative”, “nodes” for “necrosis”; format: functional, organism-based
# [14] = Phototoxicity against mouse S37 cells implanted in F1 mouse assessed as tumor growth inhibition at 5 mg/kg, iv preincubated for 15 mins with subsequent 150 J/cm2 irradiation measured on day 11 post irradiation relative to control; format: functional; conditions: S37, light or radiation study, read-out: TGI; summary of the method: as §3
# [15] = Phototoxicity against mouse S37 cells implanted in F1 mouse assessed as tumor growth inhibition at 5 mg/kg, iv preincubated for 15 mins with subsequent 150 J/cm2 irradiation measured on day 8 post irradiation relative to control; format: functional; conditions: S37, light or radiation study, read-out: TGI; summary of the method: as §3
# [16] = Drug uptake in tumor of F1 mouse implanted with mouse S37 cells assessed as normalized fluorescence units at 2.5 mg/kg, iv measured after 15 mins in presence of He-Ne laser radiation by local fluorescence spectroscopic analysis; format: ADME, organism-based, Neoplasm; conditions: in vivo, 0.25 h; summary of the method: as §4
# [17] = Phototoxicity against mouse S37 cells implanted in F1 mouse assessed as tumor growth inhibition at 5 mg/kg, iv preincubated for 15 mins with subsequent 150 J/cm2 irradiation measured on day 20 post irradiation relative to control; format: functional; conditions: S37, light or radiation study, read-out: TGI; summary of the method: as §3
# [18] = as §5, with “6.1” for “3.4”; format: functional
# [19] = Drug uptake in skin tumor of F1 mouse implanted with mouse S37 cells assessed as normalized fluorescence at 2.5 mg/kg, iv measured after 15 mins post injection in presence of He-Ne laser radiation by local fluorescence spectroscopic analysis; format: ADME, organism-based; conditions: in vivo, 0.25 h; summary of the method: as §4
# [20] = Phototoxicity against mouse S37 cells implanted in F1 mouse assessed as tumor growth inhibition at 5 mg/kg, iv preincubated for 15 mins with subsequent 150 J/cm2 irradiation measured on day 15 post irradiation relative to control; format: functional; conditions: S37, light or radiation study, read-out: TGI; summary of the method: as §3
# [21] = Drug uptake in spleen tumor of F1 mouse implanted with mouse S37 cells assessed as normalized fluorescence at 2.5 mg/kg, iv measured after 24 hrs post injection in presence of He-Ne laser radiation by local fluorescence spectroscopic analysis; format: ADME, organism-based; conditions: in vivo; summary of the method: as §2
structure (smiles),measurement,setting,value
CCCO/N=C(\C)c1c(C)c2cc3nc(c4c5[nH]c(cc6nc(cc1[nH]2)[C@@H](C)[C@@H]6CC)c(C)c5C(=O)N(OCCC)C4=O)[C@H](CCC(=O)NCCSSCCNC(=O)CC[C@@H]1c2nc(cc4[nH]c(cc5nc(cc6[nH]c7c2C(=O)N(OCCC)C(=O)c7c6C)[C@H](CC)[C@H]5C)c(/C(C)=N/OCCC)c4C)[C@H]1C)[C@H]3C,Activity,[1],Active
same,Drug uptake,[2],Active
same,inhibition in vivo at 5 mg/kg,[3],100%
same,inhibition in vivo at 5 mg/kg,[4],100%
same,Flu intensity,[5],4 RU
same,Activity,[6],inactive
same,Activity,[7],0.59 mm3
same,Activity,[8],39%
same,Activity,[9],1.2%
same,Activity,[10],71%
same,Activity,[11],39%
same,Activity,[12],1.84%
same,Activity,[13],Active
CCCO/N=C(\C)c1c(C)c2cc3nc(c4c5[nH]c(cc6nc(cc1[nH]2)[C@H](C)[C@H]6CC)c(C)c5C(=O)N(OCCC)C4=O)[C@@H](CCC(=O)OC)[C@@H]3C,inhibition in vivo at 5 mg/kg,[14],100%
same,inhibition in vivo at 5 mg/kg,[15],100%
same,Flu intensity,[16],4.4 RU
same,inhibition in vivo at 5 mg/kg,[17],100%
same,Activity,[18],inactive
same,Flu intensity,[19],2.2 RU
same,inhibition in vivo at 5 mg/kg,[20],100%
same,Drug uptake,[21],Active
